The record followed here is ChEMBL document CHEMBL1124798, “Design of peptidomimetic delta opioid receptor antagonists using the message-address concept” (J Med Chem, 1990).

Experiment [1] has as its target Opioid receptors; mu & delta (Homo sapiens) (UniProt P41143+P35372). The experiment can be described thus: Selectivity ratio was determined from Ke value of Opioid receptor mu 1 and Opioid receptor delta 1. The format is protein assay. To be noted: Cavia porcellus. In a few lines: (§1)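 Ratios of Ke values, μ/δ or κ/δ. Each Ke = [antagonist]/(IC50 ratio − 1). δ from DADLE in mouse vas deferens; μ (morphine) and κ (ethylketazocine) in guinea pig ileum. 15 min antagonist preincubation, n ≥ 3.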

Experiment [2] addresses Kappa-type opioid receptor (Cavia porcellus) (UniProt P41144). The experiment can be described thus: Opioid receptor kappa 1 antagonistic activity was measured by the displacement of ethylketazocine in the guinea pig ileum at a concentration of 100 nM. Type of experiment: functional, tissue-based. In a few lines: (§2)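 Guinea pig ileum. Antagonist (nM, as stated on line) incubated 15 min before testing. Agonists: morphine (μ) and ethylketazocine (κ).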

The target is the same in experiment [3]. The experiment can be described thus: Antagonist potency was determined as the ratio of [antagonist] to (IC50 ratio-1) for Opioid receptor kappa 1. The format is functional. In a few lines:
(§3)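 Ke (nM) = [antagonist]/(IC50 ratio − 1). IC50 ratio is agonist IC50 with antagonist over the control IC50 in the same preparation. Antagonist preincubated 15 min. Agonists: DADLE in mouse vas deferens (δ); morphine (μ) and ethylketazocine (κ) in guinea pig ileum. n ≥ 3.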

The target of experiment [4] is Mu-type opioid receptor (Cavia porcellus) (UniProt P97266). Put plainly: Opioid receptor mu 1 antagonistic activity was measured by the displacement of morphine in the guinea pig ileum at a concentration of 100 nM. Type of experiment: functional, tissue-based. In a few lines:
as §2

Experiment [5] deals with Delta-type opioid receptor (Mus musculus) (UniProt P32300). The experiment can be described thus: Antagonist potency was determined as the ratio of [antagonist] to (IC50 ratio-1) for opioid receptor delta 1. Type of experiment: functional. In a few lines:
as §3

Experiment [6] concerns the target Kappa-type opioid receptor (Cavia porcellus) (UniProt P41144). The experiment can be described thus: Opioid receptor kappa antagonistic activity was measured by the displacement of ethylketazocine in the guinea pig ileum at a concentration of 100 nM. The format is functional, tissue-based. In a few lines:
as §2

The target in experiment [7] is Opioid receptors; delta & kappa (Homo sapiens) (UniProt P41145+P41143). Put plainly: Selectivity ratio was determined from Ke value of Opioid receptor kappa 1 and Opioid receptor delta 1. Type of experiment: protein assay. To be noted: Cavia porcellus. In a few lines:
as §1

Experiment [8] addresses Mu-type opioid receptor (Cavia porcellus) (UniProt P97266). The experiment can be described thus: Antagonist potency was determined as the ratio of [antagonist] to (IC50 ratio-1) for Opioid receptor mu 1. The format is functional. In a few lines: as §3
The target in experiment [9] is Delta-type opioid receptor (Mus musculus) (UniProt P32300). The experiment can be described thus: Opioid receptor delta 1 antagonistic activity was measured by the displacement of DADLE in the mouse vas deferens at a concentration of 100 nM. The format is functional. In a few lines: (§4)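 Mouse vas deferens. Antagonist (nM, as stated on line) incubated with the preparation 15 min before testing. δ agonist [D-Ala2,D-Leu5]enkephalin.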

For experiment [10] the target is unchanged. The experiment can be described thus: Opioid receptor delta antagonistic activity was measured by the displacement of DADLE in the mouse vas deferens at a concentration of 100 nM. Type of experiment: functional. In a few lines: as §4
The target in experiment [11] is Mu-type opioid receptor (Cavia porcellus) (UniProt P97266). Put plainly: Opioid receptor mu antagonistic activity was measured by the displacement of morphine in the guinea pig ileum at a concentration of 100 nM. Type of experiment: functional, tissue-based. In a few lines: as §2
For experiment [12], the target named is T1, Mu-type opioid receptor (Cavia porcellus, UniProt P97266). Put plainly: Binding affinity was measured by the displacement of [3H]- DAMGO in guinea pig brain membrane of opioid receptor mu. The format is cell membranes. In a few lines: (§5)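 Radioligand displacement from guinea pig brain membranes, modified Werling method. μ sites: [3H]DAMGO. δ sites: [3H]DADLE with 1 μM DAMGO. κ sites: [3H]ethylketazocine with 1 μM DAMGO.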
For orientation: Displacement assays read how much labelled ligand stays bound in the presence of the test substance.

Experiment [13] concerns the target T2, Kappa-type opioid receptor (Cavia porcellus, UniProt P41144). The experiment can be described thus: Binding affinity was measured by the displacement of [3H]- EK in guinea pig brain membrane of Opioid receptor kappa 1. Type of experiment: cell membranes. In a few lines:
as §5

The target of experiment [14] is T2, Kappa-type opioid receptor. The experiment can be described thus: Binding affinity was measured by the displacement of [3H]- EK in guinea pig brain membrane of opioid receptor kappa. Type of experiment: cell membranes. In a few lines: as §5
Experiment [15] has as its target T1, Mu-type opioid receptor. The experiment can be described thus: Binding affinity was measured by the displacement of [3H]- DAMGO in guinea pig brain membrane of Opioid receptor mu 1. The format is cell membranes. In a few lines:
as §5

Bounds are passed on as bounds.

Sequence of Kappa-type opioid receptor (Cavia porcellus) (P41144 whole entry): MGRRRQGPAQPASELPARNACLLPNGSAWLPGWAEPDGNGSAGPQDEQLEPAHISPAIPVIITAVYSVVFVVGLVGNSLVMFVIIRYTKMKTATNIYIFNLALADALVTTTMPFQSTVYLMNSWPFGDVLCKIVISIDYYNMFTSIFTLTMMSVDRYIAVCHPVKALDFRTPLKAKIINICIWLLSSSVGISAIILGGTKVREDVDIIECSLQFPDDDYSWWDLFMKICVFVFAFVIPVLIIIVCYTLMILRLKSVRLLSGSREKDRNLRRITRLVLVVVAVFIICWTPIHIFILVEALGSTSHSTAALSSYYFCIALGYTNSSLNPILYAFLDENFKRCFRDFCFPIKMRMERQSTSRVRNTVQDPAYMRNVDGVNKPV
T2 sequence (P41144 whole entry): as above
Sequence of Delta-type opioid receptor (Mus musculus) (P32300 whole entry): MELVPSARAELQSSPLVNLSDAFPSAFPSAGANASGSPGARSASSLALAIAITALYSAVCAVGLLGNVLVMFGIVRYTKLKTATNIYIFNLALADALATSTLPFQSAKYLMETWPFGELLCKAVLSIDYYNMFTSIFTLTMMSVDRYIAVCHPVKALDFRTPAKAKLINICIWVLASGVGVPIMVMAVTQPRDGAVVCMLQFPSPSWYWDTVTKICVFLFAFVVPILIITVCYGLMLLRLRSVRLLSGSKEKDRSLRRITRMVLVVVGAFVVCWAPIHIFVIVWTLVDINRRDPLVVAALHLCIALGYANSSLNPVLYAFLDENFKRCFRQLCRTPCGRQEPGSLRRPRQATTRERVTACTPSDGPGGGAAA
Sequence of Mu-type opioid receptor (Cavia porcellus) (P97266 whole entry): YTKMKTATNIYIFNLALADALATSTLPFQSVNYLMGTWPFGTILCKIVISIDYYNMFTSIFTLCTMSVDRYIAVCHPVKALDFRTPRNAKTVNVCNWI
T1 sequence (P97266 whole entry): as above
Sequence of Opioid receptors; mu & delta (Homo sapiens) (P35372 whole entry, looked up): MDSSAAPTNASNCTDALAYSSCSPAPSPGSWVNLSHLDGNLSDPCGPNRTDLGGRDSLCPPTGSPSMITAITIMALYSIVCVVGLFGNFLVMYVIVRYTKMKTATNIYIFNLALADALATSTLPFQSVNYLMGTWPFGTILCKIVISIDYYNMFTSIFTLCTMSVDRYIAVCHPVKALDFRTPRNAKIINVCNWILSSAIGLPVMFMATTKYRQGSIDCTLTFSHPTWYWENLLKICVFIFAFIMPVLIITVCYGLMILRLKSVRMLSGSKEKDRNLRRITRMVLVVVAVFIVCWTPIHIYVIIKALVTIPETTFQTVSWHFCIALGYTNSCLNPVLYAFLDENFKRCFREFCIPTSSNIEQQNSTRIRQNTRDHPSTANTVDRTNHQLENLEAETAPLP
Sequence of Opioid receptors; mu & delta (Homo sapiens) (P41143 whole entry, looked up): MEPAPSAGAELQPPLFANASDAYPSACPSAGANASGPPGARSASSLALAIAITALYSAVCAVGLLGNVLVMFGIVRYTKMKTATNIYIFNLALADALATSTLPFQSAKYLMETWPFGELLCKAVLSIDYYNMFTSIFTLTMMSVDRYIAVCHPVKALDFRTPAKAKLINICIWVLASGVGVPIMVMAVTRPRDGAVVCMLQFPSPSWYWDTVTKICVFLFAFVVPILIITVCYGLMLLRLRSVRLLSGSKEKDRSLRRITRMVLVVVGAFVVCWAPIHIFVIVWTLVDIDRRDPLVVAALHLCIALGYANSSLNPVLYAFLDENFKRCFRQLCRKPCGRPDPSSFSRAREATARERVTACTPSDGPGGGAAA
Sequence of Opioid receptors; delta & kappa (Homo sapiens) (P41143 whole entry, looked up): as above
Sequence of Opioid receptors; delta & kappa (Homo sapiens) (P41145 whole entry, looked up): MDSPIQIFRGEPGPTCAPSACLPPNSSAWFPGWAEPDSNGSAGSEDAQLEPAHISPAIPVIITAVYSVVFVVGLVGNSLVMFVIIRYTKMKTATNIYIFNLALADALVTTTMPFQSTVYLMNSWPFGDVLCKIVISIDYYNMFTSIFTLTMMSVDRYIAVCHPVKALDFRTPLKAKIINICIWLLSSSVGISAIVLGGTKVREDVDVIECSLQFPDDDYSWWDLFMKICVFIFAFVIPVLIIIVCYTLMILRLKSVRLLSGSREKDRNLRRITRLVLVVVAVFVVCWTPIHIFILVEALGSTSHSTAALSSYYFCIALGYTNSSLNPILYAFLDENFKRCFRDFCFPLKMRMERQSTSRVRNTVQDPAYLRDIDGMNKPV

With `Oc1ccc2c3c1O[C@H]1c4[nH]c5cc6ccccc6cc5c4C[C@@]4(O)[C@@H](C2)N(CC2CC2)CC[C@]314`, the Selectivity ratio in [1] and in experiment [7] was > 4 in each case. Further, the IC50 ratio in [2] turned out to be 0.91; in [4] it was 0.85; in experiment [6] it was 0.91; in experiment [9], 4.7; in experiment [10], 4.7; in [11] it was 0.85. For the same compound, the figures for the Ke in experiment [3], in experiment [5] and in experiment [8] were > 100 nM, 27 nM and > 118 nM, respectively.

What is called Ki is the dissociation constant of the complex between target and ligand, obtained from inhibition or displacement. The low end stands for higher affinity, the high end for lower affinity. On to `Oc1ccc2c3c1O[C@H]1c4c(c5ccccc5n4-c4ccccc4)C[C@@]4(O)[C@@H](C2)N(CC2CC2)CC[C@]314`, for which the Selectivity ratio in experiment [1] was > 48; in experiment [7] it was > 49. The IC50 ratio in experiment [2] was 6.7; in [4], 1.7; in experiment [6], 6.7; in experiment [9] it was 33; in experiment [10] it was 33; in [11], 1.7. The Ke in experiment [3] is > 152 nM; in experiment [5], 3.1 nM; in experiment [8], > 149 nM. Besides, the Ki in experiment [12] turned out to be 28 nM; in experiment [13], 746 nM; in experiment [14], 746 nM; in experiment [15] it was 28 nM.

For `Oc1ccc2c3c1O[C@H]1c4[nH]c5cc(F)ccc5c4C[C@@]4(O)[C@@H](C2)N(CC2CC2)CC[C@]314`, the Selectivity ratio in experiment [1] was > 28; in [7], > 38. Besides, the IC50 ratio in experiment [2] amounted to 1.6; in [4] it was 1.8; in [6] it was 1.6; in [9], 24; in [10], 24; in experiment [11], 1.8. For the same compound, the Ke in experiment [3] was > 167 nM; in experiment [5], 4.4 nM; in [8] it was > 125 nM.

Take `CC(=O)O[C@@]12Cc3c([nH]c4ccccc34)[C@@H]3Oc4c(O)ccc5c4[C@@]31CCN(CC1CC1)[C@@H]2C5`: the Selectivity ratio in [1] is > 111; in experiment [7], > 54. Besides, the IC50 ratio in [2] came to 1.8; in experiment [4], 1.4; in [6], 1.8; in [9] it was 43; in experiment [10], 43; in experiment [11], 1.4. Besides, the Ke in [3] was > 127 nM; in experiment [5], 2.4 nM; in experiment [8] it was > 263 nM.

Turning to `Oc1ccc2c3c1O[C@H]1c4[nH]c5c(ccc6ccccc65)c4C[C@@]4(O)[C@@H](C2)N(CC2CC2)CC[C@]314`, the Selectivity ratio in experiment [1] is > 55; in [7] it was > 12. The IC50 ratio in [2] turned out to be 0.9; in [4], 1.2; in experiment [6] it was 0.9; in [9] it was 12.1; in [10], 12.1; in experiment [11], 1.2. For the same compound, the values for the Ke in [3], in experiment [5] and in experiment [8] were > 111 nM, 9 nM and > 500 nM, respectively.

Regarding `Oc1ccc2c3c1O[C@H]1c4[nH]c5c(O)cccc5c4C[C@@]4(O)[C@@H](C2)N(CC2CC2)CC[C@]314`, the Selectivity ratio is > 264 in experiment [1] and > 595 in experiment [7]. Further, the IC50 ratio came out at 1.4 in experiment [2]; 1.9 in [4]; 1.4 in [6]; 239 in experiment [9]; 239 in experiment [10]; 1.9 in experiment [11]. Besides, the Ke in experiment [3] is > 250 nM; in [5], 0.42 nM; in experiment [8] it was > 111 nM.

On to `CCOc1cccc2c3c([nH]c12)[C@@H]1Oc2c(O)ccc4c2[C@@]12CCN(CC1CC1)[C@H](C4)[C@]2(O)C3`, for which, in [1], the Selectivity ratio was determined as 24. Further, the IC50 ratio in experiment [2] amounted to 0.67; in [4] it was 8.3; in experiment [6], 0.67; in experiment [9], 178; in experiment [10], 178; in [11], 8.3. For the same compound, the Ke in experiment [5] is 0.57 nM; in experiment [8] it was 13 nM.

On to `CC(C)(S)[C@@H](NC(=O)[C@H](Cc1ccc(O)cc1)NC(=O)CNC(=O)[C@H](NC(=O)[C@@H](N)Cc1ccccc1)C(C)(C)S)C(=O)O`, for which the Selectivity ratio came to 52 in [1] and 202 in [7].

With `Cc1ccc2c3c([nH]c2c1)[C@@H]1Oc2c(O)ccc4c2[C@@]12CCN(CC1CC1)[C@H](C4)[C@]2(O)C3`, the values for the Selectivity ratio in [1] and in experiment [7] were 16 and > 41, respectively. The IC50 ratio in experiment [2] came to 1.7; in experiment [4] it was 2.8; in [6] it was 1.7; in [9], 30; in experiment [10], 30; in experiment [11] it was 2.8. The Ke in experiment [3] is > 143 nM; in experiment [5], 3.5 nM; in experiment [8] it was 55 nM.

As to `Oc1ccc2[nH]c3c(c2c1)C[C@@]1(O)[C@H]2Cc4ccc(O)c5c4[C@@]1(CCN2CC1CC1)[C@H]3O5`, the values for the Selectivity ratio in [1] and in experiment [7] were 0.7 and 1.8, respectively. Also, the IC50 ratio in experiment [2] was 3.1; in experiment [4], 6.4; in experiment [6], 3.1; in [9], 4.7; in [10] it was 4.7; in experiment [11] it was 6.4. In addition, the Ke in [3] came out at 48 nM; in experiment [5] it was 27 nM; in experiment [8], 19 nM.

`Oc1ccc2c3c1O[C@H]1c4[nH]c5ccccc5c4C[C@@]4(O)[C@@H](C2)N(CC2CC2)CC[C@]314` [NALTRINDOLE]: the Ki in experiment [13] was found to be 332 nM; in [14], 332 nM; in experiment [15], 3.8 nM.

Turning to `CN1CC[C@]23c4c5ccc(O)c4O[C@H]2c2c(c4ccccc4n2C)C[C@@]3(O)[C@H]1C5`, the IC50 ratio came to 0.5 in experiment [2]; 0.74 in experiment [4]; 0.5 in [6]; 1.2 in experiment [9]; 1.2 in [10]; 0.74 in experiment [11]. Further, the figures for the Ke in experiment [3], in [5] and in experiment [8] were > 200 nM, > 416 nM and > 135 nM, respectively.

With `COc1ccc2c3c1O[C@H]1c4[nH]c5ccccc5c4C[C@@]4(O)[C@@H](C2)N(CC2CC2)CC[C@]314`, the IC50 ratio in [2] was determined as 0.6; in experiment [4] it was 1.3; in experiment [6], 0.6; in [9] it was 1.5; in experiment [10], 1.5; in experiment [11], 1.3. In addition, the values for the Ke in experiment [3], in experiment [5] and in [8] were > 167 nM, > 200 nM and > 333 nM, respectively. Moreover, the Ki is 550 nM in experiment [12], > 1000 nM in experiment [13], > 1000 nM in experiment [14] and 550 nM in [15].

As to `Cc1cccc2c3c([nH]c12)[C@@H]1Oc2c(O)ccc4c2[C@@]12CCN(CC1CC1)[C@H](C4)[C@]2(O)C3`, the IC50 ratio is 1.3 in experiment [2]; 7.1 in experiment [4]; 1.3 in experiment [6]; 67 in experiment [9]; 67 in experiment [10]; 7.1 in experiment [11]. In experiment [3], the Ke was > 333 nM. The Selectivity ratio in [7] is > 221.

Turning to `CN1CC[C@]23c4c5ccc(O)c4O[C@H]2c2[nH]c4ccccc4c2C[C@@]3(O)[C@H]1C5` [OXYMORPHINDOLE], the IC50 ratio in experiment [2] came out at 0.6; in experiment [4], 0.9; in experiment [6], 0.6; in [9] it was 1.6; in experiment [10] it was 1.6; in [11], 0.9. Besides, the Ke is > 167 nM in [3], 5 nM in experiment [5] and > 111 nM in [8]. In addition, the Ki in [12] was determined as 468 nM; in [13] it was 4470 nM; in experiment [14], 4470 nM; in experiment [15], 468 nM.
